We go through four molecules from ChEMBL document CHEMBL1126770, “2,5-Dimethoxy congeners of (+)-and (-)-3-(3-hydroxyphenyl)-N-n- propylpiperidine” (1993).

The test system of experiment [1] is Rattus norvegicus. In words: DA2 antagonist activity was tested by the duration of onset of action of cardiovascular response at 30 ug/kg. Type of experiment: functional, Heart. Summed up:
(§1)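 In anaesthetised Sprague-Dawley rats (urethane 900 mg/kg ip), cumulative iv doses at 0.48 log10 intervals were given via the femoral vein after ≥5 min of stable responses. Duration of hypotension and bradycardia (min) was taken from femoral arterial pressure and pulse-triggered heart rate recordings. Three rats per compound; mean ± SD.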

The test system of experiment [2] is Rattus norvegicus. In words: DA2 antagonist activity was tested by its ability to decrease the heart rate in anesthetized rat at 10 ug/kg. It counts as functional. Summed up:
(§2)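 Urethane-anaesthetised (900 mg/kg ip) Sprague-Dawley rats received iv cumulative doses via the femoral vein, at 0.48 log10 steps once responses had been stable ≥5 min. Heart rate came from a cardiotachometer triggered by the femoral arterial pulse, as decrease in beats/min. n = 3 rats per compound; mean ± SD.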

In experiment [3] the test system is Rattus norvegicus. In words: DA2 antagonist activity was tested by the duration of onset of action of cardiovascular response at 10 ug/kg. Type of experiment: functional, Heart. Summed up:
as §1

In experiment [4] the test system is Rattus norvegicus. Briefly: DA2 antagonist activity was tested by its ability to decrease the arterial pressure in anesthetized rat at 10 ug/kg. It counts as functional, Artery. Summed up: (§3)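 Sprague-Dawley rats under urethane anaesthesia (900 mg/kg ip), with a femoral vein cannula for drug. Compound given iv as cumulative doses spaced 0.48 log10 units apart, each after responses had been stable ≥5 min. Mean arterial pressure was recorded from the femoral artery via a transducer, as decrease in mmHg. Three rats per compound; mean ± SD.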

Experiment [5] has as its system Rattus norvegicus. In words: DA2 antagonist activity was tested by its ability to decrease the arterial pressure in anesthetized rat at 30 ug/kg. Type of experiment: functional, Artery. Summed up:
as §3

For experiment [6], the system named is Rattus norvegicus. In words: DA2 antagonist activity was tested by its ability to decrease the heart rate in anesthetized rat at 100 ug/kg. It counts as functional. Summed up: as §2
In experiment [7] the test system is Rattus norvegicus. Briefly: DA2 antagonist activity was tested by its ability to decrease the heart rate in anesthetized rat at 30 ug/kg. Type of experiment: functional. In short, it runs like this:
as §2

For experiment [8], the system named is Rattus norvegicus. In words: DA2 antagonist activity was tested by the duration of onset of action of cardiovascular response at 100 ug/kg. It counts as functional, Heart. In short, it runs like this:
as §1

Experiment [9] concerns Rattus norvegicus. In words: DA2 antagonist activity was tested by its ability to decrease the arterial pressure in anesthetized rat at 100 ug/kg. Type of experiment: functional, Artery. In short, it runs like this:
as §3

Experiment [10] relates to Rattus norvegicus. In words: DA2 antagonist activity was tested by the duration of onset of action of cardiovascular response at 300 ug/kg. It counts as functional, Heart. Summed up: as §1
The test system of experiment [11] is Rattus norvegicus. In words: DA2 antagonist activity was tested by its to decrease the heart rate in anesthetized rat at 1000 ug/kg. Type of experiment: functional. In short, it runs like this: as §2
The test system of experiment [12] is Rattus norvegicus. In words: DA2 antagonist activity was tested by its to decrease the heart rate in anesthetized rat at 300 ug/kg. Type of experiment: functional. Summed up:
as §2

Experiment [13] concerns Rattus norvegicus. In words: DA2 antagonist activity was tested by its ability to decrease the arterial pressure in anesthetized rat at 3000 ug/kg. It counts as functional, Artery. In short, it runs like this: as §3
In experiment [14] the test system is Rattus norvegicus. Briefly: DA2 antagonist activity was tested by the duration of onset of action of cardiovascular response at 1000 ug/kg. It counts as functional, Heart. In short, it runs like this: as §1
The test system of experiment [15] is Rattus norvegicus. Briefly: DA2 antagonist activity was tested by its to decrease the heart rate in anesthetized rat at 3000 ug/kg. It counts as functional. In short, it runs like this: as §2
For experiment [16], the system named is Rattus norvegicus. In words: DA2 antagonist activity was tested by the duration of onset of action of cardiovascular response at 3000 ug/kg. Type of experiment: functional, Heart. In short, it runs like this: as §1
Experiment [17] relates to Rattus norvegicus. Briefly: DA2 antagonist activity was tested by its ability to decrease the arterial pressure in anesthetized rat at 300 ug/kg. It counts as functional, Artery. In short, it runs like this: as §3
In experiment [18] the test system is Rattus norvegicus. Briefly: DA2 antagonist activity was tested by the duration of onset of action of cardiovascular response at 1000 ug/kg; Insufficient sample for statistical treatment. Type of experiment: functional, Heart.
Experiment [19] relates to Rattus norvegicus. In words: DA2 antagonist activity was tested by its ability to decrease the heart rate in anesthetized rat at 1000 ug/kg. It counts as functional. In short, it runs like this: as §2
The subject of experiment [20] is Rattus norvegicus. Briefly: DA2 antagonist activity was tested by its ability to decrease the heart rate in anesthetized rat at 300 ug/kg. Type of experiment: functional. Summed up: as §2
Experiment [21] concerns Rattus norvegicus. In words: DA2 antagonist activity was tested by its ability to decrease the heart rate in anesthetized rat at 3000 ug/kg. It counts as functional. In short, it runs like this: as §2
In experiment [22] the test system is Rattus norvegicus. In words: DA2 antagonist activity was tested by its ability to decrease the arterial pressure in anesthetized rat at […] ug/kg. It counts as functional, Artery. Summed up:
as §3

As for `CCCN1CCC[C@H](c2cccc(O)c2)C1`, the Duration of action with Rattus norvegicus [1] is 10 min; in the experiment with Rattus norvegicus [3], 6 min; with Rattus norvegicus [8] it was 14 min. Further, the “Decrease in heart rate” value in the experiment on Rattus norvegicus [2] was found to be 13 beats min-1; with Rattus norvegicus [6] it was 44 beats min-1; in the experiment on Rattus norvegicus [7], 37 beats min-1. The Decrease in pressure in the experiment on Rattus norvegicus [4] is 5 mmHg; in the experiment with Rattus norvegicus [5] it was 16 mmHg; in the experiment on Rattus norvegicus [9], 23 mmHg.

Regarding `CCCN1CCCC(c2cc(OC)ccc2OC)C1` (racemic), the Duration of action turned out to be 5 min in the experiment on Rattus norvegicus [10], 8 min with Rattus norvegicus [14] and 13 min in the experiment with Rattus norvegicus [16]. For the same molecule, the “Decrease in heart rate” value amounted to 35 beats min-1 with Rattus norvegicus [11], 17 beats min-1 with Rattus norvegicus [12] and 45 beats min-1 in the experiment with Rattus norvegicus [15]. In addition, the Decrease in pressure with Rattus norvegicus [13] was found to be 23 mmHg; in the experiment on Rattus norvegicus [17] it was 10 mmHg.

As for `CCCN1CCCC(c2cc(OC)ccc2OC)C1` (single isomer, unassigned; (+)), the Duration of action in the experiment on Rattus norvegicus [18] is listed as 18 min. For the same molecule, the “Decrease in heart rate” value in the experiment with Rattus norvegicus [19] came to 30 beats min-1.

For `CCCN1CCCC(c2cc(OC)ccc2OC)C1` (single isomer, unassigned; (-)), the Duration of action in the experiment with Rattus norvegicus [10] came out at 2 min; in the experiment on Rattus norvegicus [14], 5 min; in the experiment with Rattus norvegicus [16], 10 min. Further, the figures for the “Decrease in heart rate” value in the experiment with Rattus norvegicus [20], in the experiment on Rattus norvegicus [21] and with Rattus norvegicus [19] were 10 beats min-1, 45 beats min-1 and 40 beats min-1, respectively. Moreover, the Decrease in pressure in the experiment on Rattus norvegicus [22] stood at 27 mmHg; with Rattus norvegicus [17], 15 mmHg.
